In the EternaBench riboswitch data:

Tested on: MS2 coat protein
Assay: apparent Kd, MS2 coat protein; higher = weaker binding; RNA-MaP array
Procedure, shortened: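 Binding of fluorescently labeled MS2 coat protein, at 1.5 nM to 3 μM and room temperature, was measured with or without input ligand on designed RNAs transcribed on an Illumina sequencing chip from sequenced DNA templates. Apparent Kd was defined as the median of per-cluster binding-curve fits. No design measured on fewer than 10 clusters was kept.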

[1] = designed as: OFF switch for flavin mononucleotide, no ligand
[2] = ligand present: flavin mononucleotide, designed as: OFF switch for flavin mononucleotide
[3] = designed as: ON switch for flavin mononucleotide, no ligand
[4] = ligand present: flavin mononucleotide, designed as: ON switch for flavin mononucleotide
[5] = designed as: ON switch for theophylline, no ligand
[6] = ligand present: theophylline, designed as: ON switch for theophylline
[7] = designed as: OFF switch for tryptophan, no ligand
[8] = ligand present: tryptophan, designed as: OFF switch for tryptophan
[9] = designed as: OFF switch for theophylline, no ligand
[10] = ligand present: theophylline, designed as: OFF switch for theophylline

## UCCGUUGUAGGAUAUACAUGAGGAUCACCCAUGUAAUGUGGGCAAUUAUAAACUUACUGUAGAAGGACAGAGUG
[1]
  apparent Kd: 493 nM
[2]
  apparent Kd: 555 nM

## CAUCCAACACAAGGAUAUUGGACGUUUUUCAGCGCACAUGAGGAUCACCCAUGUACAAGGGAGUACAAGAAGGUGUUUUGGAUC
[3]
  apparent Kd: 27.1 nM
[4]
  apparent Kd: 9.49 nM

## CUGUUACAUGAGGAUCACCCAUGUGAGCGGUUGCUAGGAUAUCGCCAUUGGUGGUUCGGACGAGAAGGAGCUAAAA
[3]
  apparent Kd: 150 nM
[4]
  apparent Kd: 67.2 nM

## GGAUACAGGAUAGGAUAUUCUGGGCCUUACAUGAGGAUCACCCAUGUGGAUUUUAUAUAUAGCCGGAAGAAGGAUCAACAGGUG
[1]
  apparent Kd: 11.8 nM
[2]
  apparent Kd: 9.21 nM

## UGAGUCUAAGGAUAUGCUGCCGACAACAUGAGGAUCACCCAUGUCUUUCGUUGUUCGCCGGCAGAAGGUAGCAAUU
[1]
  apparent Kd: 561 nM
[2]
  apparent Kd: 262 nM

## UGGUCAGAUGUAAGGAUAUUCGCUCUAAUUUCUCAGAAGAAGGUACAUGAGGAUCACCCAUGUAAUAAAGAAAA
[1]
  apparent Kd: 9.38 nM
[2]
  apparent Kd: 19.6 nM

## UGGGAACGAGGAUAUACAUGAGGAUCACCCAUGUUCAAGAUUCGGGUAUAAUGCCUCAGUAGAAGGCGUAAGCA
[1]
  apparent Kd: 107 nM
[2]
  apparent Kd: 108 nM

## AUUAGGCGGCAGAAGGCCCAUACCCGGACAUGAGGAUCACCCAUGUACUCGUUUCGCCAUAUCAGGGAGGAUAUGCCAACAACU
[1]
  apparent Kd: 17.5 nM
[2]
  apparent Kd: 15.8 nM

## UAUCUAACGAAGGAUACCAGUACAUGAGAGUACAUGAGGAUCACCCAUGUUAGAUACGGGUACCCUUGGCAGCCUCACCUACACC
[5]
  apparent Kd: 56.8 nM
[6]
  apparent Kd: 63.3 nM

## CGACAUUAGUAGAAGGAGGAGUAGCGAUAGAGCCUAGGAUAUACGAACAAAUACAUGAGGAUCACCCAUGUUGACGAUCCAUCA
[1]
  apparent Kd: 49 nM
[2]
  apparent Kd: 45.8 nM

## UGGAGAUAGACGGCCGCCACUAACAUGAGGAUCACCCAUGUCGUCACGAAUGGAUGGCCCUAGAAUAGGACCGGGUCCGGAUUCA
[7]
  apparent Kd: 33.6 nM
[8]
  apparent Kd: 34.8 nM

## AUAAAAUGCUUAGGAUAUGUAACAGCAUGCACAUGAGGAUCACCCAUGUUAUAUUUAGUGGAAUGACAGAAGGAAGUAGAGACU
[3]
  apparent Kd: 18.6 nM
[4]
  apparent Kd: 13.5 nM

## CUUACUCGUCUAGGAUAUCGAAUGCCAACAUGAGGAUCACCCAUGUGUGGGUUGAUCGUCUAGGCCGAGAAGGAGACUGCAAUC
[1]
  apparent Kd: 8.88 nM
[2]
  apparent Kd: 18.1 nM

## ACCCUGUGAGGAUAUUAUUAGCUCGGCCAUAAUAAGGAUAGUAAGAAGGCACAUGAGGAUCACCCAUGUAUCCU
[1]
  apparent Kd: 21.8 nM
[2]
  apparent Kd: 19.2 nM

## CAACGGUUAGAGAAGGCAUAGUAAAGAAUUCAAUGAGGAUAUCUAAAGAAAUGUAUAGGUCUUUUACAUGAGGAUCACCCAUGU
[1]
  apparent Kd: 17.6 nM
[2]
  apparent Kd: 9.47 nM

## GUACUGCAGUUAGGAUAUACCGGAGGAUUAUACACCUACUAACAUGAGGAUCACCCAUGUCUCUCGUAGAAGGAACAUAUUAGC
[3]
  apparent Kd: 20.9 nM
[4]
  apparent Kd: 16.5 nM

## AGGCGCAACGUAGGAUAUACCGGCAUUGUCCAAGUAGAAGGACGUUGUGAUCGCUAGGUAACAUGAGGAUCACCCAUGUCUUAC
[3]
  apparent Kd: 6.96 nM
[4]
  apparent Kd: 5.8 nM

## CAUCCACCUGAAGCCUCCCAAUUCCUCGAUACCAGAGGAUUAAGACUCCCUUGGCAGCGAGCUACAUGAGGAUCACCCAUGUGCC
[9]
  apparent Kd: 19.1 nM
[10]
  apparent Kd: 23.9 nM

## GAUGGUGUCAAGGAUAUUCCUAGCGGCUCGUUCGAAGAAGGUGAUACAUGAGGAUCACCCAUGUCCCUCCAUUU
[1]
  apparent Kd: 18.2 nM
[2]
  apparent Kd: 16.9 nM

## CCAGCUAAAGGAUAUACUGCCGGUGUUAUGUAAUAAUUGCAACAUGAGGAUCACCCAUGUAGAAGGUAAGUGAA
[1]
  apparent Kd: 11 nM
[2]
  apparent Kd: 9.45 nM

## GUGUCUUGGGAGGAUAUCCACUUCACGUCAUAUGGAGAAGGCCCGACAUGAGGAUCACCCAUGUGGUAACUGGC
[1]
  apparent Kd: 25.7 nM
[2]
  apparent Kd: 28.7 nM

## GACAUGAGGAUCACCCAUGUAUGUGGGACUGCGCAUUGAUACUAGGAUAUCUGCCCAGACGUGUGAGAGAAGGAGUACGGUAAA
[3]
  apparent Kd: 74.7 nM
[4]
  apparent Kd: 56 nM

## UAUGGACAUGAGGAUCACCCAUGUGGUAGAUGCUUAGGAUAUUAGACAGGAUACAUGUACUAAGAAGGAAGAUGGU
[3]
  apparent Kd: 266 nM
[4]
  apparent Kd: 102 nM

## AGCGACAUGAGGAUCACCCAUGUACAUUCCCGAGGACCGGUACGGCCGCCACUCGAUGGAAGUGGUAGCAGCUUGGAUGGGCCUA
Designed as: ON switch for tryptophan, no ligand
  apparent Kd: 15.7 nM
Ligand present: tryptophan, designed as: ON switch for tryptophan
  apparent Kd: 26.7 nM

## CGGGCACAUGAGGAUCACCCAUGUAAGGAUAUGAACAGUUUUCACAGAGUUUCACUAUUCAGAAGGUACGUUUC
[1]
  apparent Kd: 24.2 nM
[2]
  apparent Kd: 20.8 nM

## UCCUCGUUAGGAUAUGCCCACAUACACAGUUGUGAACUCUGGCAGAAGGAACAUGAGGAUCACCCAUGUAUAUA
[1]
  apparent Kd: 89.3 nM
[2]
  apparent Kd: 230 nM

## AUUCGCCGAGGAUAUAAGUCGUUUGACAUGAGGAUCACCCAUGUUGUCAGUGGAAAUCGUUUAGAAGGCGGCCUCC
[1]
  apparent Kd: 18.9 nM
[2]
  apparent Kd: 13.4 nM

## UUGUGACAUGAGGAUCACCCAUGUGAGGAUAUUCUGCUUGUGGAUAGUACGACUUGAUGAAGAAGGCACGUUAU
[1]
  apparent Kd: 34.7 nM
[2]
  apparent Kd: 33.3 nM

## GUGACACAUGAGGAUCACCCAUGUCAGGAUAUAGGUCAGCAAAGUAACCAUGACGAGACUAGAAGGGACGCGUG
[1]
  apparent Kd: 30.5 nM
[2]
  apparent Kd: 22.5 nM

## CUGUACAUGAGGAUCACCCAUGUUAGACCAGCUUAAAAUAUAAGAAGGUUGAGGGCUUGACCAACAAAGGAUAUUAUGUGACCA
[3]
  apparent Kd: 27.7 nM
[4]
  apparent Kd: 18.1 nM

## CAUUUACAUGAGGAUCACCCAUGUUAGUAAUGCUGAGGAUAUGGUCCACGCUCCUAUUUACCAGAAGGCAGUCUUG
[3]
  apparent Kd: 19.2 nM
[4]
  apparent Kd: 13.8 nM

## CCUCAGCAAUUGGAUACCAGUACAUCGUAAGACAUGAGGAUCACCCAUGUGGGCUUGACAUACCCUUGGCAGCCAUCCUUGAUCC
[5]
  apparent Kd: 234 nM
[6]
  apparent Kd: 252 nM

## GAAUUUCGGAAGAAGGGACUCGAUCAGUUCAGGUCAGGAUAUUCACAUGAGGAUCACCCAUGUCCAUCAGCAUGACGUUUCCAC
[1]
  apparent Kd: 10.9 nM
[2]
  apparent Kd: 14.7 nM

## AGGCACCAGAGAGGAUAUUAGGACAGCGAACAUGAGGAUCACCCAUGUAUGUUUGUUAGGCGAGCUAAGAAGGCUCCACGGGUU
[1]
  apparent Kd: 6.9 nM
[2]
  apparent Kd: 6.73 nM

## UCCUCGCACGAGAAGGCAAGCCGAGAAACACCUUGAGGAUAUCGUCGACAGACCACCGGGACAUGAGGAUCACCCAUGUGGGCC
[1]
  apparent Kd: 75.2 nM
[2]
  apparent Kd: 49 nM

## AAUGAAAAGCAGAAGGCCUUAGCAAGUCGUAGAGGAGGAUAUGCGUACGCGGGUUGGCCAACAUGAGGAUCACCCAUGUCACCA
[1]
  apparent Kd: 22.4 nM
[2]
  apparent Kd: 26.3 nM

## GACAGGAAAGGAUAUACAAAAUAGAUCAAACGCACACAAAGACAUGAGGAUCACCCAUGUAGAAGGUACUGACA
[1]
  apparent Kd: 11.3 nM
[2]
  apparent Kd: 9.76 nM

## UAAUUCACUAUUCACGGUCCGAUGUUCGAUACCAGAUCAUUUCGAAUCCCUUGGCAGCGAUUAACAUGAGGAUCACCCAUGUAAC
[9]
  apparent Kd: 32.2 nM
[10]
  apparent Kd: 83.9 nM

## AUCAAUAAUGUUAGGAUAUCUAGCUAUUUUAUGGUAGAGAAGGAACAUGAGGAUCACCCAUGUUGAGCUAUAUU
[1]
  apparent Kd: 8.45 nM
[2]
  apparent Kd: 8.82 nM

## UAAAUUGAAGGAUAUACAUGAGGAUCACCCAUGUAAGAAAUACAUGAAAAUAACAACAGUAGAAGGUCAAAACU
[1]
  apparent Kd: 15.9 nM
[2]
  apparent Kd: 12.7 nM

## CGUCCACAUGAGGAUCACCCAUGUACACGCGAUCAAGGAUAUCGCGAUAACACAAUAGUGCGAGAAGGUGAUGUAC
[3]
  apparent Kd: 148 nM
[4]
  apparent Kd: 79.6 nM

## UUCUGUUCCAAGAAGGUCAAAAUUGAUGCCUCUGAAGGAUAUUGGACAGCCAAGGUCUGUGACAUGAGGAUCACCCAUGUUCAG
[3]
  apparent Kd: 6.72 nM
[4]
  apparent Kd: 6.14 nM

## AUGAUAUGGGACAUGAGGAUCACCCAUGUCGGCUUUGUCACGCAGGAUAUUGCGACUCAAAUCGUCAAGAAGGGCGGAGACUCC
[1]
  apparent Kd: 21.5 nM
[2]
  apparent Kd: 19.6 nM

## CCUGGGACAUGAGGAUCACCCAUGUGUGUUAUCGGUGCGUGAGAGGAUAUACACAGCGUCCGUUAGUAGAAGGCUCAUGAUGUA
[1]
  apparent Kd: 88.3 nM
[2]
  apparent Kd: 52.5 nM

## UUUAACAAGAACGUCCUGAGUGACAAGCUACGAGGACCGGUACGGCCGCCACUCGUACCAAAACAUGAGGAUCACCCAUGUUAAA
[7]
  apparent Kd: 17.4 nM
[8]
  apparent Kd: 17.8 nM

## AUAAAUAAUUCAGGAUAUUGCGAUCAAACAACAUGAGGAUCACCCAUGUCCGUAAACACAACAAGCAAGAAGGGAAAGAAUCAA
[3]
  apparent Kd: 24.6 nM
[4]
  apparent Kd: 14.6 nM

## GAGGCAACGAUGGAGGAUAUACUAGGUAAUACAUGAGGAUCACCCAUGUGAGAAAGAGAGUACAUGUAGAAGGCCAGAUAUGCGGU
[3]
  apparent Kd: 30.5 nM
[4]
  apparent Kd: 11.8 nM

## AAAGCAGUAGGAUAUACAGUCAUCCGACAGAUAGCGUAAAGACAUGAGGAUCACCCAUGUAGAAGGACUGUAAA
[1]
  apparent Kd: 6.35 nM
[2]
  apparent Kd: 6.28 nM

## CGUAUAGCAGGAUAUUGCAGCCGGCACAUGAGGAUCACCCAUGUCGAUGGUCCGCCAUAGCAAGAAGGGCUAGUAG
[1]
  apparent Kd: 85.7 nM
[2]
  apparent Kd: 57.1 nM

## CUUGUGCUGACGGCCGCCACUUUAUGGGAGUCCUGUUCUGAUUGAUACAUGAGGAUCACCCAUGUAAGGACCGGGUCGUACCAUA
[7]
  apparent Kd: 18 nM
[8]
  apparent Kd: 22.3 nM

## AACUAAAACGAUAGUCGACAUGAGGAUCACCCAUGUACAAAACAGGAUAUAAGAUUACCGGUGUGUAAGAAGGGUUUGCUAUCA
[3]
  apparent Kd: 15.2 nM
[4]
  apparent Kd: 12.6 nM

## CCGACCCAAGGAUAUACAUGAGGAUCACCCAUGUAUAAAAUAUACCAAGGUAAAAUAUGUAGAAGGAGGAUAUG
[1]
  apparent Kd: 6.54 nM
[2]
  apparent Kd: 6.17 nM

## UACAUACAUGAGGAUCACCCAUGUUGCGAUACCAGCGAAAGAGACCGCCCUUGGCAGCGCUCAUUUAGUUCCAUUCUUGAUCGAA
[5]
  apparent Kd: 14.3 nM
[6]
  apparent Kd: 25.1 nM

## GUGGCUUCGGUGAGGAUAUGUCCGAUAAAACUGAGACAGAAGGCACAUGAGGAUCACCCAUGUAGCGUUGAUUC
[1]
  apparent Kd: 17.5 nM
[2]
  apparent Kd: 44.5 nM

## UAAGUGCUCACAUGAGGAUCACCCAUGUAUUUACUUAUGAGGAGAAGGAUCAAGGAGCAGCGGUGAUAGGAUAUCCUAAUAGAA
[3]
  apparent Kd: 33 nM
[4]
  apparent Kd: 23.6 nM
